The subject of the assay is Mus musculus. Kind of assay: Antiinflammatory activity against xylene-induced ear edema in ICR mouse at 20 mg/kg, po. It counts as functional, organism-based. On the set-up: dose 20 mg/kg. Summed up:
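Mice dosed orally with compound suspended in CMC (2.0 mg/mL), vehicle group given CMC, aspirin in CMC as positive control; 30 min later 0.03 mL xylene applied to both surfaces of right ear, left ear untreated. After 2 h mice killed, 7 mm ear punches weighed; edema = right minus left section weight, expressed as % inhibition. n = 11; ANOVA, p < 0.05.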

Calls of active or inactive are those of the source. The calls are words filed in the database; no cut-off is given here.

On to `CC(C)C[C@H](NCCC1OCC(C)(C)CO1)C(=O)O`, for which the outcome was Active.
For `CC1(C)COC(CCN[C@@H](Cc2ccc(O)cc2)C(=O)O)OC1`, the outcome was Active.
Turning to `CC1(C)COC(CCN[C@@H](CC(N)=O)C(=O)O)OC1`, the outcome was Active.
`C[C@@H](O)[C@H](NCCC1OCC(C)(C)CO1)C(=O)O`: the outcome was Active.
Regarding `CC1(C)COC(CCN[C@@H](CCC(=O)O)C(=O)O)OC1`, the outcome was Active.
`CC1(C)COC(CCN[C@@H](CCCNC(=N)N)C(=O)O)OC1`: the result was Active.
With `CC[C@H](C)[C@H](NCCC1OCC(C)(C)CO1)C(=O)O`, the outcome was Active.
In the case of `CC1(C)COC(CCN[C@@H](CCCCN)C(=O)O)OC1`, the outcome was Active.
Consider `CC(C)[C@H](NCCC1OCC(C)(C)CO1)C(=O)O`, for which the outcome was Active.
As for `CC1(C)COC(CCN2CCC[C@H]2C(=O)O)OC1`, the result was Active.
For `CC1(C)COC(CCN[C@@H](Cc2c[nH]cn2)C(=O)O)OC1`, the outcome was Active.
As to `CC1(C)COC(CCN[C@@H](CCC(N)=O)C(=O)O)OC1`, the outcome was Active.
Under `C[C@H](NCCC1OCC(C)(C)CO1)C(=O)O` stands “Active”; under `CSCC[C@H](NCCC1OCC(C)(C)CO1)C(=O)O`, “Active”; under `CC1(C)COC(CCN[C@@H](CO)C(=O)O)OC1`, “Active”.
With `CC1(C)COC(CCNCC(=O)O)OC1`, the result was Active.
The same measure for `CC1(C)COC(CCN[C@@H](CC(=O)O)C(=O)O)OC1`: “Active”; for `CC1(C)COC(CCN[C@@H](Cc2ccccc2)C(=O)O)OC1`: “Active”.
As for `CC1(C)COC(CCN[C@@H](Cc2c[nH]c3ccccc23)C(=O)O)OC1`, the result was Active.

Source of the values: ChEMBL document CHEMBL1149758, “N-[2-(5,5-dimethyl-1,3-dioxane-2-yl)ethyl]amino acids: their synthesis, anti-inflammatory evaluation and QSAR analysis” (Eur J Med Chem, 2008).
